Experimental data as given in ChEMBL document CHEMBL1133594, “Structure-function studies on the new growth hormone-releasing peptide, ghrelin: minimal sequence of ghrelin necessary for activation of growth hormone secretagogue receptor 1a” (J Med Chem, 2000).
Residues, ends and D or L forms follow the SMILES beside them. *: point of attachment. Octanoyl = CCCCCCCC(=O)*

Key:
[1] = molecular target: Growth hormone secretagogue receptor type 1 (Homo sapiens, UniProt Q92847); test: Binding affinity to cloned human growth hormone secretagogue receptor type 1 in a competitive binding assay with [35S]MK-0677 as a radiolabeled ligand
Chain of Growth hormone secretagogue receptor type 1 (Q92847 whole entry): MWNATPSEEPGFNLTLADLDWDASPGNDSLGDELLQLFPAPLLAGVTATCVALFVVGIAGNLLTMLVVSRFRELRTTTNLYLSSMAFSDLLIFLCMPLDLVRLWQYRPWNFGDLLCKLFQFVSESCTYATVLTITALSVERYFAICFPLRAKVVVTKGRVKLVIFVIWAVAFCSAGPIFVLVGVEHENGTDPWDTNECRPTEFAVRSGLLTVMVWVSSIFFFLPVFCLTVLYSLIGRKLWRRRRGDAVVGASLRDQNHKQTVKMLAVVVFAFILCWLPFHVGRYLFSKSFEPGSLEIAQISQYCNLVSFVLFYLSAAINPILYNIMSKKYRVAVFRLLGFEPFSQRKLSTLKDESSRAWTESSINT
In short: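 Competition filter binding on crude membranes from HEK293-aequorin stable cells expressing hGHSR1a, 4 µg membrane protein/well. Bound membranes were filtered on 0.5% polyethylenimine-prewet GF/C filters, washed 8 times and counted by scintillation.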

HEK293 [2] = test: Effective dose measuring intracellular calcium elevation in HEK293 cells; format: functional, cell-based; conditions: Homo sapiens
In short: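 Apo-aequorin was charged 1 h with 10 µM coelenterazine and 300 µM reduced glutathione in ECB buffer, pH 7.4. 5 × 10^4 cells were injected onto peptide and light integrated over 30 s, then Triton X-100 lysis (0.1% final) read over 10 s. Fractional response = challenge/total luminescence.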

HEK293 [3] = test: Percent activation at 10 uM relative to ghrelin to measure intracellular calcium elevation in HEK293 cells; format: functional, Homo sapiens

Compound	IC50 [1]	EC50 (HEK293 [2])	Activation (HEK293 [3])
CCCCCCCC(=O)OC[C@H](NC(=O)[C@H](CO)NC(=O)CN)C(=O)N[C@@H](Cc1ccccc1)C(=O)N[C@@H](CC(C)C)C(=O)N[C@@H](CO)C(=O)N1CCC[C@H]1C(=O)N[C@@H](CCC(=O)O)C(=O)N[C@@H](Cc1c[nH]cn1)C(=O)N[C@@H](CCC(N)=O)C(=O)N[C@@H](CCCN=C(N)N)C(=O)N[C@H](C(=O)N[C@@H](CCC(N)=O)C(=O)N[C@@H](CCC(N)=O)C(=O)O)C(C)C [listing 1 of 2 here]	9.6 nM	17 nM	
CCCCCCCC(=O)OC[C@H](NC(=O)[C@H](CO)NC(=O)CN)C(=O)N[C@@H](Cc1ccccc1)C(=O)N[C@@H](CC(C)C)C(=O)N[C@@H](CO)C(=O)N1CCC[C@H]1C(=O)N[C@@H](CCC(=O)O)C(=O)N[C@@H](Cc1c[nH]cn1)C(=O)N[C@@H](CCC(N)=O)C(=O)N[C@@H](CCCN=C(N)N)C(=O)N[C@H](C(=O)N[C@@H](CCC(N)=O)C(=O)N[C@@H](CCC(N)=O)C(=O)O)C(C)C [listing 2 of 2 here]			97%
CCCCCCCC(=O)NC[C@H](NC(=O)[C@H](CO)NC(=O)CN)C(=O)N[C@@H](Cc1ccccc1)C(=O)N[C@@H](CC(C)C)C(=O)N[C@@H](CO)C(=O)N1CCC[C@H]1C(=O)N[C@@H](CCC(=O)O)C(=O)N[C@@H](Cc1c[nH]cn1)C(=O)N[C@@H](CCC(N)=O)C(=O)N[C@@H](CCCNC(=N)N)C(=O)N[C@H](C(=O)N[C@@H](CCC(N)=O)C(=O)N[C@@H](CCC(N)=O)C(=O)O)C(C)C [listing 1 of 2 here]	8 nM	38 nM	
CCCCCCCC(=O)NC[C@H](NC(=O)[C@H](CO)NC(=O)CN)C(=O)N[C@@H](Cc1ccccc1)C(=O)N[C@@H](CC(C)C)C(=O)N[C@@H](CO)C(=O)N1CCC[C@H]1C(=O)N[C@@H](CCC(=O)O)C(=O)N[C@@H](Cc1c[nH]cn1)C(=O)N[C@@H](CCC(N)=O)C(=O)N[C@@H](CCCNC(=N)N)C(=O)N[C@H](C(=O)N[C@@H](CCC(N)=O)C(=O)N[C@@H](CCC(N)=O)C(=O)O)C(C)C [listing 2 of 2 here]			102%
CCCCCCCC(=O)OC[C@H](NC(=O)[C@H](CO)NC(=O)CN)C(=O)N[C@@H](Cc1ccccc1)C(=O)N[C@@H](CC(C)C)C(=O)N[C@@H](CO)C(=O)N1CCC[C@H]1C(=O)N[C@@H](CCC(=O)O)C(=O)N[C@@H](Cc1cnc[nH]1)C(=O)N[C@@H](CCC(N)=O)C(=O)N[C@@H](CCCNC(=N)N)C(=O)N[C@H](C(=O)N[C@@H](CCC(N)=O)C(=O)N[C@@H](CCC(N)=O)C(=O)N[C@@H](CCCNC(=N)N)C(=O)N[C@@H](CCCCN)C(=O)N[C@@H](CCC(=O)O)C(=O)N[C@@H](CO)C(=O)N[C@@H](CCCCN)C(=O)N[C@@H](CCCCN)C(=O)N1CCC[C@H]1C(=O)N1CCC[C@H]1C(=O)N[C@@H](C)C(=O)N[C@@H](CCCCN)C(=O)N[C@@H](CC(C)C)C(=O)N[C@@H](CCC(N)=O)C(=O)N1CCC[C@H]1C(=O)N[C@@H](CCCNC(=N)N)C(=O)O)C(C)C			100%
CC(C)C[C@H](NC(=O)[C@H](CCCCN)NC(=O)[C@H](C)NC(=O)[C@@H]1CCCN1C(=O)[C@@H]1CCCN1C(=O)[C@H](CCCCN)NC(=O)[C@H](CCCCN)NC(=O)[C@H](CO)NC(=O)[C@H](CCC(=O)O)NC(=O)[C@H](CCCCN)NC(=O)[C@H](CCCNC(=N)N)NC(=O)[C@H](CCC(N)=O)NC(=O)[C@H](CCC(N)=O)NC(=O)[C@@H](NC(=O)[C@H](CCCNC(=N)N)NC(=O)[C@H](CCC(N)=O)NC(=O)[C@H](Cc1cnc[nH]1)NC(=O)[C@H](CCC(=O)O)NC(=O)[C@@H]1CCCN1C(=O)[C@H](CO)NC(=O)[C@H](CC(C)C)NC(=O)[C@H](Cc1ccccc1)NC(=O)[C@H](CO)NC(=O)[C@H](CO)NC(=O)CN)C(C)C)C(=O)N[C@@H](CCC(N)=O)C(=O)N1CCC[C@H]1C(=O)N[C@@H](CCCNC(=N)N)C(=O)O		> 10000 nM	41%
CCCCCCCC(=O)NC[C@H](NC(=O)[C@H](CO)NC(=O)CN)C(=O)N[C@@H](Cc1ccccc1)C(=O)N[C@@H](CC(C)C)C(=O)N[C@@H](CO)C(=O)N1CCC[C@H]1C(=O)N[C@@H](CCC(=O)O)C(=O)N[C@@H](Cc1cnc[nH]1)C(=O)N[C@@H](CCC(N)=O)C(=O)N[C@@H](CCCNC(=N)N)C(=O)N[C@H](C(=O)N[C@@H](CCC(N)=O)C(=O)N[C@@H](CCC(N)=O)C(=O)N[C@@H](CCCNC(=N)N)C(=O)N[C@@H](CCCCN)C(=O)N[C@@H](CCC(=O)O)C(=O)N[C@@H](CO)C(=O)N[C@@H](CCCCN)C(=O)N[C@@H](CCCCN)C(=O)N1CCC[C@H]1C(=O)N1CCC[C@H]1C(=O)N[C@@H](C)C(=O)N[C@@H](CCCCN)C(=O)N[C@@H](CC(C)C)C(=O)N[C@@H](CCC(N)=O)C(=O)N1CCC[C@H]1C(=O)N[C@@H](CCCNC(=N)N)C(=O)O)C(C)C	0.42 nM	31 nM	105%
CC(C)C[C@H](NC(=O)[C@H](CCCCN)NC(=O)[C@H](C)NC(=O)[C@@H]1CCCN1C(=O)[C@@H]1CCCN1C(=O)[C@H](CCCCN)NC(=O)[C@H](CCCCN)NC(=O)[C@H](CO)NC(=O)[C@H](CCC(=O)O)NC(=O)[C@H](CCCCN)NC(=O)[C@H](CCCNC(=N)N)NC(=O)[C@H](CCC(N)=O)NC(=O)[C@H](CCC(N)=O)NC(=O)[C@@H](NC(=O)[C@H](CCCNC(=N)N)NC(=O)[C@H](CCC(N)=O)NC(=O)[C@H](Cc1cnc[nH]1)NC(=O)[C@H](CCC(=O)O)NC(=O)[C@@H]1CCCN1C(=O)[C@H](CO)NC(=O)[C@H](CC(C)C)NC(=O)[C@H](Cc1ccccc1)NC(=O)[C@H](COC(=O)CC12CC3CC(CC(C3)C1)C2)NC(=O)[C@H](CO)NC(=O)CN)C(C)C)C(=O)N[C@@H](CCC(N)=O)C(=O)N1CCC[C@H]1C(=O)N[C@@H](CCCNC(=N)N)C(=O)O			95%
CCCCCCCC(=O)OC[C@H](NC(=O)[C@H](CO)NC(C)=O)C(=O)N[C@@H](Cc1ccccc1)C(=O)N[C@@H](CC(C)C)C(N)=O (Ac-SS(Octanoyl)FL-NH2)	> 2000 nM	1150 nM	30%
CCCCCCCC(=O)OC[C@H](NC(C)=O)C(=O)N[C@@H](Cc1ccccc1)C(=O)N[C@@H](CC(C)C)C(N)=O (Ac-Ser(Octanoyl)-Phe-Leu-NH2)	> 10000 nM	2500 nM	29%
CCCCCCCC(=O)OC[C@H](NC(=O)[C@H](CO)NC(C)=O)C(=O)N[C@@H](Cc1ccccc1)C(N)=O (Ac-Ser-Ser(Octanoyl)-Phe-NH2)	> 10000 nM	> 10000 nM	28%
CCCCCCCC(=O)OC[C@H](NC(=O)[C@H](CO)NC(=O)CN)C(=O)N[C@@H](Cc1ccccc1)C(N)=O (H-GSS(Octanoyl)F-NH2)		72 nM	91%
CCCCCCCC(=O)OC[C@H](NC(=O)[C@H](CO)NC(=O)CN)C(=O)N[C@@H](Cc1ccccc1)C(=O)N[C@@H](CC(C)C)C(N)=O (H-GSS(Octanoyl)FL-NH2)		11.5 nM	11.5%
CCCCCCCC(=O)OC[C@H](NC(=O)[C@H](CO)NC(=O)CN)C(=O)N[C@@H](Cc1ccccc1)C(=O)N[C@@H](CC(C)C)C(=O)N[C@@H](CO)C(=O)N1CCC[C@H]1C(=O)N[C@@H](CCC(=O)O)C(=O)N[C@@H](Cc1c[nH]cn1)C(=O)N[C@@H](CCC(N)=O)C(=O)N[C@@H](CCCNC(=N)N)C(=O)N[C@H](C(=O)N[C@@H](CCC(N)=O)C(=O)N[C@@H](CCC(N)=O)C(=O)N[C@@H](CCCNC(=N)N)C(=O)N[C@@H](CCCCN)C(=O)N[C@@H](CCC(=O)O)C(=O)N[C@@H](CO)C(N)=O)C(C)C (H-GSS(Octanoyl)FLSPEHQRVQQRKES-NH2) [listing 1 of 2 here]	0.77 nM	22 nM	
CCCCCCCC(=O)OC[C@H](NC(=O)[C@H](CO)NC(=O)CN)C(=O)N[C@@H](Cc1ccccc1)C(=O)N[C@@H](CC(C)C)C(=O)N[C@@H](CO)C(=O)N1CCC[C@H]1C(=O)N[C@@H](CCC(=O)O)C(=O)N[C@@H](Cc1c[nH]cn1)C(=O)N[C@@H](CCC(N)=O)C(=O)N[C@@H](CCCNC(=N)N)C(=O)N[C@H](C(=O)N[C@@H](CCC(N)=O)C(=O)N[C@@H](CCC(N)=O)C(=O)N[C@@H](CCCNC(=N)N)C(=O)N[C@@H](CCCCN)C(=O)N[C@@H](CCC(=O)O)C(=O)N[C@@H](CO)C(N)=O)C(C)C (H-GSS(Octanoyl)FLSPEHQRVQQRKES-NH2) [listing 2 of 2 here]			92%
CCCCCCCC(=O)OC[C@H](NC(=O)[C@H](CO)NC(=O)CN)C(=O)N[C@@H](Cc1ccccc1)C(=O)N[C@@H](CC(C)C)C(=O)N[C@@H](CO)C(=O)N1CCC[C@H]1C(=O)N[C@@H](CCC(=O)O)C(=O)N[C@@H](Cc1c[nH]cn1)C(=O)N[C@@H](CCC(N)=O)C(=O)N[C@@H](CCCN=C(N)N)C(=O)N[C@H](C(=O)N[C@@H](CCC(N)=O)C(=O)N[C@@H](CCC(N)=O)C(=O)N[C@@H](CCCN=C(N)N)C(=O)N[C@@H](CCCCN)C(=O)N[C@@H](CCC(=O)O)C(=O)N[C@@H](CO)C(=O)N[C@@H](CCCCN)C(=O)N[C@@H](CCCCN)C(=O)N1CCC[C@H]1C(=O)N1CCC[C@H]1C(=O)N[C@@H](C)C(N)=O)C(C)C (H-GSS(Octanoyl)FLSPEHQRVQQRKESKKPPA-NH2)		15 nM	100%
CCCCCCCC(=O)OC[C@H](NC(=O)[C@H](CO)NC(=O)CN)C(N)=O (H-Gly-Ser-Ser(Octanoyl)-NH2)	> 10000 nM	> 10000 nM	28%
